Test [1] can be described thus: OD615 S. cerevisiae growth inhibition, permissive medium, pilot counter-assay, permissive growth control for S. cerevisiae lifespan shortening project (AID 705;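 active means growth inhibition above 25% in both replicates, a cutoff set 3 SD above the mean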). Particulars: OD615, 24 h, at 10 µM, hits give high values. The method in brief:
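Material: engineered DeaD yeast; Compound: one dose 10 µM, DMSO 0.25% final; Detection: absorbance (optical density) at 615 nm; Buffer or medium: permissive raffinose/galactose medium; Timing: 24 h exposure, 30 °C.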

Test [2] can be described thus: Restrictive medium S. cerevisiae growth inhibition, OD615, pilot screen of yeast lifespan reduction project, restrictive growth control (AID 706;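 active means growth inhibition above a set limit, 3 SD over mean compound inhibition, in both replicates, cut at about 43% in these data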;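 further: modified DeaD lifespan yeast strain shifted to restrictive glucose medium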). The settings on record: OD615, 48 h, at 10 µM, hits give high values. The method, boiled down: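 Buffer or medium: restrictive glucose medium (CSMM-D); test system: modified S. cerevisiae; doses: single dose of 10 µM compound final, 0.25% DMSO; schedule: 48 h compound exposure at 30 °C; detection: absorbance (optical density) measured at 615 nm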

The nature of test [3]: viability gain of MRP-1-high H69AR cells under doxorubicin, pilot screen, MRP-1 activator project, CellTiter-Glo, duplicate (AID 807;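 active means viability increase at or above a cutoff of the median across tested compounds plus 3 SD, cut at about 8.5% in these data, passing the limit was not always enough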;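 further: compound pretreatment 18-22 h then 72 h combined with doxorubicin; 0% = doxorubicin alone and 100% = vehicle without doxorubicin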). The settings on record: H69AR viability with doxorubicin, CellTiter-Glo luminescence; at 10 µM; hits give high values. (In general: ATP-based viability assays read luminescence as a measure of living cells.)
The nature of test [4]: growth suppression of PTEN-deleted HCT116, pilot screen, cell-based, HCT116 clonal line, CellTiter-Glo (AID 824;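 active means viability at or below 27.92% in each of two runs, the all-compound median minus 4 SD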;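 further: 0% = 20 µM Hyamine control and 100% = vehicle cell control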). The settings on record: 60 h, at 10 µM, hits give low values.
The nature of test [5]: inhibitors of the yeast RAM network, pilot screen, dse1pr::URA3 reporter, 5-FOA selection (AID 869;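 active means inhibition over a set limit, the all-compound mean plus 3 SD, in both replicate runs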;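 further: 0% = DMSO wells with no growth and 100% = 10 µM 1-NA-PP1 with full growth; RAM network block rescues cells from 5-FOA so hits raise OD615 growth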). The settings on record: S. cerevisiae dse1pr::URA3 5-FOA growth, OD615, 2 d; at 10 µM; hits give high values; strain carries analog-sensitive mutant Cbk1 kinase.
The nature of test [6]: RAM signaling pathway blockade in yeast – S. cerevisiae, Pdr1DBD-CYC8 efflux-inhibited sensitized strain, primary screen (AID 1298).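 Further: 0% = DMSO untreated cells without growth and 100% = 10 µM 1-NA-PP1 full growth; higher means more yeast growth rescued from 5-FOA killing.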 The settings on record: S. cerevisiae cbk1-as DSE1-URA3 strain, 5-FOA growth OD615, 2 d; at 50 µM; hits give high values.

SMILES strings stand for the structures. Values without a mark were called inactive. Records with an inconclusive call do not appear. The source made the active and inactive calls.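 How the source made its calls, unless noted: active means RAM network inhibition above 8.4% in each of two replicates, 3 SD over the compound average; inconclusive means above 8.4% inhibition in only one replicate; inactive means 8.4% inhibition or less in each replicate.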

The term viability denotes a read-out of living cells in per cent, often relative to untreated cells. As a reminder, the inhibition is the drop in the measured response relative to a control, in per cent. With `Cc1cc2nc3c(c(=O)n2[nH]1)CCCC3`, the growth inhibition in test [1] was -6.41%; in test [2], 0.415%. The viability increase in test [3] was -1.07%. Also, the viability in test [4] was 105%. The inhibition in test [5] is 1.09%. For the same compound, in test [6], the RAM network inhibition is -0.25%.

In the case of `CS(=O)(=O)NCCSCc1ccc(Cl)cc1`, the growth inhibition in test [1] was -8.71%; in test [2] it was -3.54%. In addition, the viability increase in test [3] is -0.89%. Besides, the viability in test [4] is 97.9%. For the same compound, in test [5], the inhibition was 1.62%. Also, in test [6], the RAM network inhibition was 4.47%.

Regarding `CN1CCN(C(=O)c2c(NC(=O)c3ccco3)sc3c2CCC(C(C)(C)C)C3)CC1` (stereo not given), the growth inhibition was -11.3% in test [1] and 1.13% in test [2]. Also, the viability increase in test [3] was -2.04%. In addition, the viability in test [4] is 79.9%. Further, in test [5], the inhibition is -0.17%. Besides, in test [6], the RAM network inhibition is 0.15%.

Consider `O=C(CCCSc1nc2ccccc2s1)NCc1ccco1`, for which the growth inhibition is 1.82% in test [1] and -1.56% in test [2]. In addition, the viability increase in test [3] is -2.85%. The viability in test [4] is 86.3%. Further, the inhibition in test [5] was 1.28%. In test [6], the RAM network inhibition is -0.82%.

Regarding `Cc1ccc(S(=O)(=O)c2cccc(S(=O)(=O)N3CCCC3)c2)cc1S(=O)(=O)N1CCCC1`, the results for the growth inhibition in test [1] and in test [2] were -2.43% and -5.35%, respectively. Also, the viability increase in test [3] was -3.64%. In addition, the viability in test [4] was 44.4%. Also, the inhibition in test [5] is 1.4%. Also, in test [6], the RAM network inhibition is 2.38%.

With `COC(=O)C(CC(C)C)Oc1ccc2c(C)cc(=O)oc2c1` (stereo not given), the growth inhibition in test [1] is -10.5%; in test [2], 5.8%. Also, the viability increase in test [3] is -2.47%. Further, the viability in test [4] is 92.6%. Also, the inhibition in test [5] is 1.14%. Besides, in test [6], the RAM network inhibition was 1.38%.

Turning to `CCC(C)(C(=O)NC1CCCC1)N(C(=O)CNC(C)=O)c1ccccc1` (stereo not given), the growth inhibition in test [1] was -11.6%; in test [2], -1.64%. In addition, the viability increase in test [3] is -1.96%. For the same compound, the viability in test [4] is 98.3%. Further, the inhibition in test [5] is 3.23%. The RAM network inhibition in test [6] was 3.45%.

On to `CCOC(=O)c1c(O)c2c(n(Cc3ccco3)c1=O)CCCC2`, for which the growth inhibition is -8.59% in test [1] and 4.38% in test [2]. Besides, the viability increase in test [3] is -0.86%. The viability in test [4] was 102%. Also, the inhibition in test [5] is -0.075%. Further, the RAM network inhibition in test [6] was -1.18%.

Regarding `CCOC(=O)N1CCN(S(=O)(=O)c2cc(Br)cc3c2N(C(=O)C2CC2)CC3)CC1`, the growth inhibition in test [1] was -3.63%; in test [2], 7.68%. The viability increase in test [3] was -1.65%. The viability in test [4] is 99.5%. In addition, the inhibition in test [5] was 0.715%. For the same compound, the RAM network inhibition in test [6] was 5.87%.

Regarding `Cc1ccc(S(=O)(=O)N(CC(=O)N2CCOCC2)C2CCCCC2)cc1`, the growth inhibition was -7.12% in test [1] and -1.69% in test [2]. In addition, the viability increase in test [3] was -2.71%. Moreover, the viability in test [4] was 103%. Moreover, the inhibition in test [5] was 1.29%. Besides, the RAM network inhibition in test [6] is 1.99%.

Consider `CCNc1nc(NCC)nc(OCCNS(=O)(=O)c2cc(C)ccc2C)n1`, for which the growth inhibition is 7.46% in test [1] and 6.54% in test [2]. Besides, the viability increase in test [3] is -2.5%. Besides, the viability in test [4] was 95.3%. For the same compound, the inhibition in test [5] was 0.235%. The RAM network inhibition in test [6] is 1.53%.

In the case of `Cc1oc(-c2ccc(Cl)cc2)nc1CN1CCC(C(=O)N2CCc3ccccc3C2)CC1`, the growth inhibition in test [1] was -4.91%; in test [2], -16.6%. The viability increase in test [3] was -8.22%. Besides, the viability in test [4] is 11.8% (active). In addition, the inhibition in test [5] is 0.05%. Besides, the RAM network inhibition in test [6] was 8.38%.

As to `O=C(O)CNS(=O)(=O)c1ccc(F)cc1`, the growth inhibition is -6.07% in test [1] and -7.54% in test [2]. In addition, the viability increase in test [3] was -0.77%. In addition, the viability in test [4] is 94.4%. Further, the inhibition in test [5] was 2.21%. Also, the RAM network inhibition in test [6] was 0.32%.

In the case of `CCn1c(=O)c2c3c(sc2n2c(SCc4ccc(F)cc4)nnc12)CCCC3`, the growth inhibition in test [1] was -17.7%; in test [2], -16.7%. Besides, in test [3], the viability increase was -7.59%. In addition, the viability in test [4] is 25.7% (active). Moreover, in test [5], the inhibition is 2.28%. The RAM network inhibition in test [6] is 3.4%.

For `COC(=O)c1c(C)oc2cc(Br)c(OCC(=O)C(C)(C)C)cc12`, the figures for the growth inhibition in test [1] and in test [2] were -9.2% and -14.9%, respectively. Moreover, in test [3], the viability increase is -2.86%. The viability in test [4] is 90.9%. In addition, the inhibition in test [5] was 1.84%. In test [6], the RAM network inhibition was 3.84%.

For the compound `Nc1ccc(O)c(-c2nc3ccccc3s2)c1`, the growth inhibition in test [1] was 2.32%; in test [2], 5.73%. For the same compound, the viability increase in test [3] was -7.28%. Moreover, the viability in test [4] is 32.6%. In test [5], the inhibition was 2.77%. In addition, the RAM network inhibition in test [6] was 1.92%.

With `CC(C)Cn1c(SCC(=O)NC2CCCc3ccccc32)nc(O)cc1=O` (stereo not given), the growth inhibition in test [1] is -3.38%; in test [2], 9.89%. Also, the viability increase in test [3] is -2.62%. Moreover, the viability in test [4] is 97.9%. Further, the inhibition in test [5] is 1%. For the same compound, the RAM network inhibition in test [6] is 2.76%.

Consider `CCN1C(=S)SC(=O)C1=C1C=C(C)N(CCO)C(C)=C1`, for which the values for the growth inhibition in test [1] and in test [2] were 1.7% and 23.4%, respectively. For the same compound, the viability increase in test [3] is -2.35%. The viability in test [4] is 95.3%. For the same compound, the inhibition in test [5] is 1.45%. The RAM network inhibition in test [6] was 0.11%.

Take `CCOCCCNC(=O)C(c1ccc(Cl)cc1)N1CCC2(CC1)OCCO2` (stereo not given): the growth inhibition is -11.4% in test [1] and -20.9% in test [2]. Further, the viability increase in test [3] was -1.08%. Moreover, the viability in test [4] is 98%. For the same compound, in test [5], the inhibition was 1.17%. Besides, in test [6], the RAM network inhibition is 1.59%.

For `C#CCN1C(=O)C(O)(CC(=O)c2ccc(OC)c(OC)c2)c2ccccc21` (stereo not given), the values for the growth inhibition in test [1] and in test [2] were 2.17% and 0.69%, respectively. The viability increase in test [3] was -5.17%. The viability in test [4] was 48%. The inhibition in test [5] was 1.62%. Further, the RAM network inhibition in test [6] is 1.98%.

The values are drawn from PubChem BioAssay.
